According to ChEMBL document CHEMBL3352195, “14,15-Epoxyeicosa-5,8,11-trienoic Acid (14,15-EET) surrogates: carboxylate modifications” (J Med Chem, 2014):

Tests used:
[1] = Vasorelaxant activity in bovine coronary artery assessed as reduction of U46619-induced contraction at 10 uM; type: functional, Bos taurus; design: scale not given: the % may be the effect or the level left
In short: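 Precontracted bovine coronary artery rings were exposed to test agent at 10 μM. Relaxation is expressed as a percentage relative to a 14,15-EET control run in the same preparation. Bioassay determinations n = 3−5.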

[2] = Vasorelaxant activity in bovine coronary artery assessed as reduction of U46619-induced contraction; type: functional, tissue-based, Bos taurus
In short: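 Bovine coronary artery rings, precontracted, exposed to compound to obtain a concentration–response for relaxation. The value is the EC50 for vasorelaxation. Bioassay determinations n = 3−5.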

[3] = molecular target: T1, Bifunctional epoxide hydrolase 2 (Homo sapiens, UniProt P34913); experiment: Inhibition of recombinant human sEH using CMNPC substrate by fluoresecent-based assay
T1 sequence (P34913 whole entry): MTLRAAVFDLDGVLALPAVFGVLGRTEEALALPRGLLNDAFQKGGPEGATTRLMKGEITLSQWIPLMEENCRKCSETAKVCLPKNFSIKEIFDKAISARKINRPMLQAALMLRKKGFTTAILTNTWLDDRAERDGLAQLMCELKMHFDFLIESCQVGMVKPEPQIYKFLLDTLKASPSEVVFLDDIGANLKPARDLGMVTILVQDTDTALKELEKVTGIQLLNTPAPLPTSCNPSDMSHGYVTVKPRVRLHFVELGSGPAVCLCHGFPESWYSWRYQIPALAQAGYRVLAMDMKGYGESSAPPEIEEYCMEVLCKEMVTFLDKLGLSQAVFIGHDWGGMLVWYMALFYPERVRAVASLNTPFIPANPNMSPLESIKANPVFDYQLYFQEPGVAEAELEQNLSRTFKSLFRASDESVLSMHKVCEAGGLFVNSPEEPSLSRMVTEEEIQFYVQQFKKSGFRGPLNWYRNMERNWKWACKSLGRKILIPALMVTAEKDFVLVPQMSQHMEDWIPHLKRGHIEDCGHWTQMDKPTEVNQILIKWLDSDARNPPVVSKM

| Structure (SMILES) | EC50 [2] [nM] | IC50 [3] [nM] | Activity [1] [%] |
| --- | --- | --- | --- |
| CCCCCC1OC1C/C=C\C/C=C\C/C=C\CCCC(=O)O (stereo not drawn) | 2200 | – | 85 |
| CCCCCCC(=O)N(CCCC/C=C\CCCCCCC(=O)OCCOCCOCCO)C(C)C | 2900 | > 500 | 86 |
| CCCCCNC(=O)NCCCC/C=C\CCCCCCC(=O)OCCOCCOCCO | 5100 | – | 72 |
| CCCCCN(C)C(=O)N(C)CCCC/C=C\CCCCCCC(=O)NCC(=O)O | 2750 | > 500 | 92 |
| CCCCCNC(=O)NCCCC/C=C\CCCCCCC(=O)NS(=O)(=O)c1ccccc1 | 6000 | – | 73 |
| CCCCCNC(=O)NCCCC/C=C\CCCCCCC(=O)NS(C)(=O)=O | 6700 | – | 61 |
| CCCCCNC(=O)NCCCC/C=C\CCCCCNS(=O)(=O)c1ccccc1 | 3400 | – | – |
| CCCCCNC(=O)NCCCC/C=C\CCCCCCP(=O)([O-])[O-].[Na+].[Na+] | > 10000 | – | 71 |
| CCCCCNC(=O)NCCCC/C=C\CCCCCCS(=O)(=O)[O-].[Na+] | 7600 | – | 63 |
| CCCCCNC(=O)NCCCC/C=C\CCCCCSc1ccccc1O | > 10000 | – | – |
| CCCCCNC(=O)NCCCC/C=C\CCCCCS(=O)(=O)c1ccccc1O | 5000 | – | – |
| CCCCCNC(=O)NCCCC/C=C\CCCCCSc1nnn[nH]1 | 3700 | – | – |
| CCCCCNC(=O)NCCCC/C=C\CCCCCSc1ncn[nH]1 | 9800 | – | – |
| CCCCCNC(=O)NCCCC/C=C\CCCCC[S+]([O-])c1ncn[nH]1 (stereo not drawn) | 3500 | – | – |
| CCCCCNC(=O)NCCCC/C=C\CCCCCS(=O)(=O)c1ncn[nH]1 | 3100 | – | – |
| CCCCCNC(=O)NCCCC/C=C\CCCCCCc1noc(=S)[nH]1 | 3300 | – | 93 |
| CCCCCNC(=O)NCCCC/C=C\CCCCCCc1nsc(=O)[nH]1 | 2400 | – | 54 |
| CCCCCNC(=O)NCCCC/C=C\CCCCCC1SC(=O)NC1=O (stereo not drawn) | > 10000 | – | – |
| CCCCCNC(=O)NCCCC/C=C\CCOc1cccc2sc(NC(C)=O)nc12 | 3300 | – | – |
| CCCCCCC(=O)N(CCCCCOc1cccc2sc(NC(C)=O)nc12)C(C)C | – | > 500 | 96 |
| CCCCNC(=O)C(=O)NCCCCCOc1cccc2sc(NC(C)=O)nc12 | 2400 | > 500 | 96 |
| CCCCCNC(=O)NCCCC/C=C\CCCCOCC(=O)O | – | – | 49 |

The next lines start with results.

| EC50 [2] [nM] | IC50 [3] [nM] | Structure (SMILES) | Activity [1] [%] |
| --- | --- | --- | --- |
| 1500 | > 500 | CCCCNC(=O)C(=O)NCCCC/C=C\CCCCCCC(=O)OCCOCCOCCO | 104 |
| 1900 | > 500 | CCCCCCC(=O)N(CCCC/C=C\CCCCCCC(=O)NCC(=O)O)C(C)C | 95 |
| 1600 | – | CCCCCNC(=O)NCCCC/C=C\CCCCCCC(=O)N[C@@H](CC(=O)[O-])C(=O)[O-].[Na+].[Na+] | 91 |
| 1000 | > 500 | CCCCCCC(=O)N(CCCC/C=C\CCCCCCc1nnn[nH]1)C(C)C | 74 |
| 180 | – | CCCCCNC(=O)NCCCC/C=C\CCCCCCc1nnn[nH]1 | 119 |
| 1100 | – | CCCCCNC(=O)NCCCC/C=C\CCCCCCCc1nnn[nH]1 | 110 |
| 1700 | > 500 | CCCCNC(=O)C(=O)NCCCC/C=C\CCCCCCc1nnn[nH]1 | 96 |
| 1100 | – | CCCCCNC(=O)NCCCC/C=C\CCCCCCc1noc(=O)[nH]1 | 89 |
| 340 | – | CCCCCNC(=O)NCCCC/C=C\CCCCCCC1=NOS(=O)N1 (stereo not drawn) | 109 |
| 320 | > 500 | CCCCCCC(=O)N(CCCC/C=C\CCCCCCC1=NOS(=O)N1)C(C)C (stereo not drawn) | 109 |
| 360 | > 500 | CCCCNC(=O)C(=O)NCCCC/C=C\CCCCCCc1noc(=S)[nH]1 | 116 |
| 900 | > 500 | CCCCCNC(=O)NCCCCCOc1cccc2sc(NC(C)=O)nc12 | 73 |
